Active and inactive are the calls of the source.
Assays:
Human alphaherpesvirus 1 = assay: Antiviral activity against HSV1 KOS infected in african green monkey Vero cells after 3 days by plaque reduction assay; type: functional, organism-based; conditions: Human alphaherpesvirus 1, KOS, 72 h
Method in brief: (§1)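 Plaque reduction assay. Vero 76 cells at 2 × 10^5/well, grown overnight to confluence in D-MEM with 10% FBS. Infected 2 h with 50–100 PFU/well, unadsorbed virus removed. Overlay of D-MEM with 1% inactivated FBS and 0.75% methylcellulose, with or without serial compound dilutions. Incubated at 37 °C for 3 days (HSV-1 KOS, CVB-2 Ohio-1) or 5 days (RSV A2). Fixed and stained with crystal violet in 50% ethanol; plaques counted; EC50 by linear regression.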

[1] = Cytotoxicity against MDBK cells after 48 to 96 hrs by MTT assay; type: cell-based, Bos taurus; conditions: cattle, MDBK cells
Method in brief: (§2)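 Cell seeding: MDBK at 6 × 10^5 cells/mL in MEM-E with 10% horse serum and 1 mM Na pyruvate; BHK at 1 × 10^6 cells/mL in MEM-E with 10% FBS. Serial compound dilutions, 37 °C, 5% CO2. Viability of mock-infected cells by MTT after 48–96 h; CC50 is the concentration reducing viability by 50%.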

Coxsackievirus B2 = assay: Antiviral activity against Human coxsackievirus B2 Ohio-1 infected in african green monkey Vero cells after 3 days by plaque reduction assay; type: functional, organism-based, Coxsackievirus B2 (strain Ohio-1); conditions: Enterovirus B, Vero, 72 h; method in brief: as §1
Poliovirus 1 = assay: Antiviral activity against Polio virus type1 Sabin strain Chat infected in african green monkey Vero cells after 2 days by plaque reduction assay; type: functional, organism-based, Human poliovirus 1 strain Sabin; conditions: Enterovirus C, 48 h
[2] = test system: Bovine viral diarrhea virus 1; assay: Antiviral activity against Bovine viral diarrhea virus NADL infected in MDBK cells assessed as protection from virus-induced cytopathogenicity after 3 to 4 days by MTT method; type: functional, organism-based, Bovine viral diarrhea virus 1-NADL; conditions: Bovine viral diarrhea virus isolates and strains, MDBK
Method in brief: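 Cytopathogenicity protection assay. MDBK cells at 3 × 10^4/well, grown overnight to confluence. Infected with BVDV NADL at m.o.i. 0.01 in MEM-E with 0.5% inactivated FBS, 1 mM Na pyruvate and 1% kanamycin. Serial compound dilutions added after 1 h. After 3–4 days at 37 °C, viability read by MTT; EC50 is the concentration giving 50% protection.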

[3] = Selectivity index, ratio of CC50 for african green monkey Vero cells to EC50 for Human coxsackievirus B2 Ohio-1; type: toxicity, cell-based; conditions: read-out: Ratio CC50/EC50
[4] = Cytotoxicity against african green monkey Vero cells; type: cell-based; conditions: chlorocebus sabaeus
Method in brief: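 Vero 76 monolayers exposed to serial compound dilutions, run in parallel on the same 24-well plates as the plaque-reduction assays. CC50 is the concentration reducing viability of mock-infected cells by 50%.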

[5] = test system: Human immunodeficiency virus 1; assay: Antiviral activity against HIV1 3B infected in human MT4 cells assessed as protection from virus-induced cytopathogenicity after 4 days by MTT method; type: functional, organism-based
Method in brief: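 MT-4 cells, 1 × 10^4/well in RPMI with or without serial compound dilutions, infected with HIV-1 IIIB, 100 CCID50 (m.o.i. 0.01). Protection from virus-induced cytopathogenicity read by MTT.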

[6] = Cytotoxicity against human MT4 cells after 96 hrs by MTT assay; type: cell-based; conditions: MT4 cells
Method in brief: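 Exponentially growing MT-4 cells at 1 × 10^5 cells/mL in RPMI-1640 with 10% FCS, exposed to serial compound dilutions at 37 °C, 5% CO2. Viability by MTT after 96 h; CC50 is the concentration reducing viability of mock-infected cells by 50%.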

[7] = Cytotoxicity against BHK cells after 48 to 96 hrs by MTT assay; type: cell-based, Mesocricetus auratus; conditions: hamster; method in brief: as §2
[8] = test system: Vesicular stomatitis virus; assay: Antiviral activity against VSV Indiana lab infected in african green monkey Vero cells after 2 days by plaque reduction assay; type: functional, organism-based
[9] = Selectivity index, ratio of CC50 for human MT4 cells to EC50 for Human coxsackievirus B2 Ohio-1; type: toxicity, cell-based; conditions: read-out: Ratio CC50/EC50
Yellow fever virus = assay: Antiviral activity against Yellow fever virus 17D infected in BHK cells assessed as protection from virus-induced cytopathogenicity after 3 to 4 days by MTT method; type: functional, organism-based
[10] = Selectivity index, ratio of CC50 for MDBK cells to EC50 for Bovine viral diarrhea virus NADL; type: toxicity, cell-based; conditions: cattle, read-out: Ratio CC50/EC50
[11] = Selectivity index, ratio of CC50 for human MT4 cells to EC50 for Bovine viral diarrhea virus NADL; type: toxicity, cell-based; conditions: read-out: Ratio CC50/EC50
[12] = test system: Respiratory syncytial virus; assay: Antiviral activity against RSV A2 infected in african green monkey Vero cells after 5 days by plaque reduction assay; type: functional, organism-based; conditions: for EC50: human respiratory syncytial virus, A2, Vero, 120 h; method in brief: as §1
Vaccinia virus = assay: Antiviral activity against Vaccinia virus Elstree-Lister infected in african green monkey Vero cells after 3 days by plaque reduction assay; type: functional, organism-based; conditions: Orthopoxvirus vaccinia; for EC50: 72 h
[13] = test system: Mammalian orthoreovirus 1; assay: Antiviral activity against Reovirus 1 3651 infected in BHK21 cells assessed as protection from virus-induced cytopathogenicity after 3 to 4 days by MTT method; type: functional, organism-based; conditions: BHK-21
Hepatitis C virus = assay: Inhibition of HCV 1b NS5B Cdelta21 RNA dependent RNA polymerase expressed in Escherichia coli after 30 mins by fluorescence assay; type: functional, Hepatitis C virus subtype 1b; conditions: 0.5 h
Method in brief: (§3)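 N-His-tagged NS5B from E. coli Rosetta2(DE3)pLysS (BVDV C-terminal Δ24; HCV1b Δ21), Ni-NTA purified, 500–600 ng per 20 µL reaction. Template 10 µg/mL poly(rC), primer 0.1 µg/mL oligo(rG)12, substrate 80 µM GTP; 20 mM Tris pH 7.0, 0.5 mM MnCl2 or 5 mM MgCl2, 5% DMSO. Enzyme pre-incubated with drug 30 min at room temperature.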

[14] = Inhibition of Bovine viral diarrhea virus NADL NS5B Cdelta24 RNA dependent RNA polymerase expressed in Escherichia coli after 30 mins by fluorescence assay; design: species or system Bovine viral diarrhea virus 1-NADL; method in brief: as §3

Row | Compound | EC50 (Human alphaherpesvirus 1) | CC50 [1] | EC50 (Coxsackievirus B2) | EC50 (Poliovirus 1) | EC50 [2] | selectivity ratio [3] | CC50 [4] | Activity [5] | CC50 at 96 h [6] | CC50 [7] | Activity [8] | selectivity ratio [9] | EC50 (Yellow fever virus) | selectivity ratio [10] | selectivity ratio [11] | EC50 [12] | further results
1 | CCC(=O)Nc1ccc(-c2nc3cc(C(F)(F)F)ccc3[nH]2)cc1 | > 100 µM | > 100 µM | 4 µM | > 100 µM | > 100 µM | > 25 | > 100 µM | inactive | ≥ 100 µM | 100 µM | inactive | ≥ 25 | > 100 µM |  |  |  | 
2 | CC(=O)Nc1ccc(-c2nc3cc(C(F)(F)F)ccc3[nH]2)cc1 | 7 µM | 50 µM | 3 µM | 16 µM | 1.3 µM | 17 | 50 µM | inactive | 19 µM | 53 µM | inactive | 6.3 | > 53 µM | 39 | 15 |  | 
3 | Nc1ccc(-c2nc3cc(Cl)c(Cl)cc3[nH]2)cc1 | 28 µM | 7.5 µM | 11 µM | > 100 µM | 1 µM |  | ≥ 100 µM | inactive | 17 µM | 30 µM | inactive |  | > 30 µM | 7.5 | 17 | 10 µM | 
4 | CCN(CC)CC(=O)Nc1ccc(-c2nc3cc(C(F)(F)F)ccc3[nH]2)cc1 | 24 µM | 13 µM | > 24 µM | > 24 µM | 2 µM |  | 24 µM | inactive | 8 µM | 23 µM | inactive |  | 7 µM | 6.5 | 4 |  | 
5 | COc1cccc(-c2nc3cc(C(F)(F)F)ccc3[nH]2)c1 | 12 µM | 28 µM | 4 µM | > 100 µM | > 28 µM | > 25 | > 100 µM | inactive | 19 µM | 90 µM | inactive | 4.8 | > 90 µM |  |  | 7 µM | EC50 (Vaccinia virus): > 100 µM
6 | O=C(CN1CCCC1)Nc1ccc(-c2nc3cc(C(F)(F)F)ccc3[nH]2)cc1 | > 100 µM | 15 µM | > 100 µM | > 100 µM | 3 µM |  | > 100 µM | inactive | 18 µM | 29 µM | inactive |  | 7 µM | 5 | 6 |  | 
7 | CC(=O)Nc1ccc(-c2nc3cc(C(F)(F)F)ccc3n2C)cc1 | 49 µM | 46 µM | 2.5 µM | 14 µM | > 46 µM | > 40 | > 100 µM | inactive | 15 µM | > 100 µM | inactive | 6 | > 100 µM |  |  |  | Activity [12]: inactive; Activity (Vaccinia virus): inactive; Activity [13]: inactive
8 | COc1cc(OC)cc(-c2nc3cc(C(F)(F)F)ccc3[nH]2)c1 | > 100 µM | > 100 µM | 3 µM | > 100 µM | > 100 µM | > 33 | > 100 µM | inactive | 19 µM | > 100 µM | inactive | 6.3 | > 100 µM |  |  | 10 µM | EC50 (Vaccinia virus): > 100 µM
9 | O=C(CN1CCCC1)Nc1ccc(-c2nc3cc(Cl)c(Cl)cc3[nH]2)cc1 | > 100 µM | 16 µM | 1.5 µM | 25 µM | 2.5 µM | > 67 | > 100 µM | inactive | 8 µM | 64 µM | inactive | 5.3 | > 64 µM |  |  |  | 
10 | Nc1ccc(-c2nc3cc([N+](=O)[O-])ccc3[nH]2)cc1 | > 100 µM | 79 µM | > 100 µM | > 100 µM | 1.5 µM |  | > 100 µM | inactive | 100 µM | > 100 µM | inactive |  | > 100 µM | 53 | 67 |  | IC50 (Hepatitis C virus): 33 µM; IC50 [14]: 18 µM
